Laboratory results taken from ChEMBL document CHEMBL3108709, “Diversity-oriented synthesis yields a new drug lead for treatment of chagas disease” (ACS Med Chem Lett, 2014).
Values after ≈ are worked out from the molar mass of the structure shown. Blank lines part the entries; values can stand above or below the compound they belong to. Active and inactive are the calls of the source. The rule behind the calls is not given here.

How the values were obtained:
[1] = tested on: Trypanosoma cruzi; test: Antitrypanosomal activity against amastigote stage of Trypanosoma cruzi Tulahuen infected in rat L6 cells assessed as parasite growth inhibition after 96 hrs by beta-galactosidase reporter gene assay; format: functional, organism-based; settings: L6, 96 h
[2] = Solubility of the compound in phosphate buffer saline; format: physicochemical
[3] = tested on: Trypanosoma cruzi; test: Antitrypanosomal activity against Trypanosoma cruzi Tulahuen infected in mouse NIH/3T3 cells assessed as multimode parasite growth inhibition after 4 days by beta-galactosidase reporter gene assay; format: functional, organism-based; settings: NIH3T3, 96 h
In short: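 Recombinant Tulahuen T. cruzi stably expressing a beta-galactosidase reporter, cocultured with mouse NIH/3T3 fibroblast host cells. Compounds added to host cells before infection with parasites; growth inhibition read by reporter; IC50 in nM.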

[4] = tested on: Trypanosoma cruzi; test: Trypanocidal activity against Trypanosoma cruzi CA-I/72 infected in BESM cells assessed as parasite re-emergence at 40 nM measured over 29 days of drug treatment; format: functional, organism-based
In short: (§1)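 T. cruzi-infected bovine embryo skeletal muscle (BESM) cells treated with varying compound concentrations for 20 or 29 days, compound refreshed every other day, then followed up to 36 days post-treatment. Trypomastigote emergence into medium checked visually daily through treatment and post-treatment phases; no re-emergence taken as trypanocidal, delayed emergence as trypanostatic.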

[5] = tested on: Trypanosoma cruzi; test: Trypanocidal activity against Trypanosoma cruzi CA-I/72 infected in BESM cells assessed as parasite re-emergence at 40 nM treated for 29 days measured after 36 days; format: functional, organism-based; in short: as §1
[6] = Plasma protein binding in human; format: ADME, cell-free; settings: read-out: PPB (converted)
[7] = Metabolic stability in mouse microsomes assessed as compound remaining at 1 uM after 1 hr; format: ADME, Microsome; settings: read-out: Stability
In short: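 Mouse liver microsomes incubated 1 h with compound at 1 μM; result expressed as percent of compound remaining.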

[8] = tested on: Trypanosoma cruzi; test: Trypanocidal activity against Trypanosoma cruzi CA-I/72 infected in BESM cells assessed as parasite re-emergence at 6.6 uM measured over 20 days of drug treatment; format: functional, organism-based; in short: as §1
[9] = tested on: Trypanosoma cruzi; test: Trypanocidal activity against Trypanosoma cruzi CA-I/72 infected in BESM cells assessed as parasite re-emergence at 6.6 uM treated for 20 days measured after 37 days; format: functional, organism-based; in short: as §1
[10] = tested on: Trypanosoma cruzi; test: Trypanocidal activity against Trypanosoma cruzi CA-I/72 infected in BESM cells assessed as parasite re-emergence at 740 nM treated for 20 days measured after 37 days; format: functional, organism-based; in short: as §1
[11] = tested on: Trypanosoma cruzi; test: Trypanocidal activity against Trypanosoma cruzi CA-I/72 infected in BESM cells assessed as parasite re-emergence at 250 nM treated for 20 days measured after 4 days; format: functional, organism-based; in short: as §1
[12] = tested on: Trypanosoma cruzi; test: Trypanocidal activity against Trypanosoma cruzi CA-I/72 infected in BESM cells assessed as parasite re-emergence at 740 nM measured over 20 days of drug treatment; format: functional, organism-based; in short: as §1
[13] = tested on: Trypanosoma cruzi; test: Trypanocidal activity against Trypanosoma cruzi CA-I/72 infected in BESM cells assessed as parasite re-emergence at 250 nM measured over 20 days of drug treatment; format: functional, organism-based; in short: as §1
[14] = Fraction unbound in human plasma; format: ADME, cell-free

SMILES: C[C@@H]1CN([C@H](C)CO)C(=O)c2cccc(NC(=O)c3ccncc3)c2O[C@H]1CN(C)Cc1ccc(Oc2ccccc2)cc1
Activity [4]: Active
IC50 [1]: 22 nM
solubility [2]: 1 µM (≈ 0.595 µg/mL)
IC50 [3]: 5 nM
Activity [5]: Active
fraction unbound [6]: 0.01
remaining at 1 h, 1 µM [7]: 1%

SMILES: CC(C)N1C[C@H](C)[C@@H](CN(C)Cc2ccccc2)Oc2c(NC(=O)c3ccncc3)cccc2C1=O
IC50 [3]: < 1 nM

SMILES: C[C@H]1CN([C@@H](C)CO)C(=O)c2cccc(NC(=O)c3ccncc3)c2O[C@@H]1CN(C)Cc1cccc(C(F)(F)F)c1
IC50 [3]: 1 nM

SMILES: C[C@H]1CN([C@@H](C)CO)C(=O)c2cccc(NC(=O)c3ccncc3)c2O[C@@H]1CN(C)Cc1cc(Cl)ccc1Cl
IC50 [3]: 57 nM

SMILES: CC(C)N1C[C@H](C)[C@@H](CN(C)Cc2ccc(Oc3ccccc3)cc2)Oc2c(NC(=O)C3CCN(C)CC3)cccc2C1=O
IC50 [3]: 1200 nM

SMILES: O=C(Cn1ccnc1[N+](=O)[O-])NCc1ccccc1
Activity [8]: Active
Activity [9]: Active

SMILES: C[C@H]1CN([C@@H](C)CO)C(=O)c2cccc(NC(=O)c3ccncc3)c2O[C@@H]1CN(C)Cc1ccc(Oc2ccccc2)cc1
Activity [10]: Active
Activity [4]: Active
Activity [11]: inactive
Activity [12]: Active
Activity [13]: inactive
IC50 [1]: 16 nM
solubility [2]: 1 µM (≈ 0.595 µg/mL)
IC50 [3]: 1 nM
Activity [5]: Active
fraction unbound [6]: 0.01
remaining at 1 h, 1 µM [7]: 77%

SMILES: CC(C)N1C[C@H](C)[C@@H](CN(C)Cc2ccc(Oc3ccccc3)cc2)Oc2c(NC(=O)c3ccccc3)cccc2C1=O
IC50 [3]: 500 nM

SMILES: Cc1ccc(CN(C)C[C@H]2Oc3c(NC(=O)c4ccncc4)cccc3C(=O)N([C@@H](C)CO)C[C@@H]2C)cc1
IC50 [3]: 14 nM

SMILES: Cc1ccccc1CN(C)C[C@H]1Oc2c(NC(=O)c3ccncc3)cccc2C(=O)N([C@@H](C)CO)C[C@@H]1C
IC50 [3]: 56 nM

SMILES: C[C@H]1CN([C@@H](C)CO)C(=O)c2cccc(NC(=O)c3ccncc3)c2O[C@@H]1CN(C)Cc1ccc(Cl)c(F)c1
IC50 [3]: 1 nM

SMILES: C[C@H]1CN([C@@H](C)CO)C(=O)c2cccc(NC(=O)c3ccncc3)c2O[C@@H]1CN(C)Cc1ccc(Cl)cc1
IC50 [3]: 1 nM

SMILES: C[C@H]1CN([C@@H](C)CO)C(=O)c2cccc(NC(=O)c3ccncc3)c2O[C@@H]1CN(C)Cc1ccc(C(F)(F)F)cc1
IC50 [1]: 422 nM
IC50 [3]: 13 nM

SMILES: Cc1cccc(CN(C)C[C@H]2Oc3c(NC(=O)c4ccncc4)cccc3C(=O)N([C@@H](C)CO)C[C@@H]2C)c1
IC50 [3]: 1 nM

SMILES: COc1ccccc1CN(C)C[C@H]1Oc2c(NC(=O)c3ccncc3)cccc2C(=O)N([C@@H](C)CO)C[C@@H]1C
IC50 [3]: 78 nM

SMILES: COc1cccc(CN(C)C[C@H]2Oc3c(NC(=O)c4ccncc4)cccc3C(=O)N([C@@H](C)CO)C[C@@H]2C)c1
IC50 [3]: 57 nM

SMILES: C[C@H]1CN([C@@H](C)CO)C(=O)c2cccc(NC(=O)c3ccncc3)c2O[C@@H]1CN(C)Cc1cccc(Cl)c1Cl
IC50 [3]: 25 nM

SMILES: C[C@H]1CN([C@@H](C)CO)C(=O)c2cccc(NC(=O)c3ccncc3)c2O[C@H]1CN(C)Cc1ccc(Oc2ccccc2)cc1
Activity [4]: Active
fraction unbound [14]: 0.05
IC50 [1]: 59 nM
solubility [2]: 93 µM (≈ 55.3 µg/mL)
IC50 [3]: 23 nM
Activity [5]: Active
fraction unbound [6]: 0.05
remaining at 1 h, 1 µM [7]: < 1%

SMILES: C[C@H]1CN([C@@H](C)CO)C(=O)c2cccc(NC(=O)c3ccncc3)c2O[C@@H]1CN(C)Cc1ccc(-c2ccccc2)cc1
IC50 [3]: 10 nM

SMILES: CC(C)N1C[C@H](C)[C@@H](CN(C)Cc2cccc(Cl)c2)Oc2c(NC(=O)c3ccncc3)cccc2C1=O
IC50 [3]: 2 nM

SMILES: CC(C)N1C[C@H](C)[C@@H](CN(C)Cc2ccc(Oc3ccccc3)cc2)Oc2c(NC(=O)c3cccnc3)cccc2C1=O
IC50 [3]: 45 nM

SMILES: COc1ccc(CN(C)C[C@H]2Oc3c(NC(=O)c4ccncc4)cccc3C(=O)N([C@@H](C)CO)C[C@@H]2C)cc1
IC50 [3]: 127 nM

SMILES: C[C@@H]1CN([C@@H](C)CO)C(=O)c2cccc(NC(=O)c3ccncc3)c2O[C@@H]1CN(C)Cc1ccc(Oc2ccccc2)cc1
fraction unbound [14]: 0.05
IC50 [1]: 670 nM
solubility [2]: 87 µM (≈ 51.7 µg/mL)
IC50 [3]: 450 nM
fraction unbound [6]: 0.05
remaining at 1 h, 1 µM [7]: < 1%

The next lines start with results.

IC50 [1]: 83 nM
solubility [2]: 64 µM (≈ 36.6 µg/mL)
IC50 [3]: < 1 nM
SMILES: C[C@H]1CN([C@@H](C)CO)C(=O)c2cccc(NC(=O)c3ccncc3)c2O[C@@H]1CN(C)Cc1ccc(Cl)c(Cl)c1

IC50 [1]: 61 nM
IC50 [3]: 1 nM
SMILES: CC(C)N1C[C@H](C)[C@@H](CN(C)Cc2ccc(Cl)cc2)Oc2c(NC(=O)c3ccncc3)cccc2C1=O

IC50 [3]: 10 nM
SMILES: C[C@H]1CN([C@@H](C)CO)C(=O)c2cccc(NC(=O)c3ccncc3)c2O[C@@H]1CN(C)Cc1cc(Cl)cc(Cl)c1

IC50 [3]: 50 nM
SMILES: C[C@H]1CN([C@@H](C)CO)C(=O)c2cccc(NC(=O)c3ccncc3)c2O[C@@H]1CN(C)Cc1ccc(F)c(F)c1

IC50 [3]: 45 nM
SMILES: CC(C)N1C[C@H](C)[C@@H](CN(C)Cc2ccccc2Cl)Oc2c(NC(=O)c3ccncc3)cccc2C1=O

IC50 [3]: 34 nM
SMILES: C[C@H]1CN([C@@H](C)CO)C(=O)c2cccc(NC(=O)c3ccncc3)c2O[C@@H]1CN(C)Cc1ccccc1C(F)(F)F

IC50 [3]: 445 nM
SMILES: C[C@H]1CN([C@@H](C)CO)C(=O)c2cccc(NC(=O)c3ccncc3)c2O[C@@H]1CN(C)Cc1c(Cl)cccc1Cl

solubility [2]: 100 µM (≈ 50.3 µg/mL)
IC50 [3]: 12 nM
SMILES: C[C@H]1CN([C@@H](C)CO)C(=O)c2cccc(NC(=O)c3ccncc3)c2O[C@@H]1CN(C)Cc1ccccc1

IC50 [1]: 31 nM
solubility [2]: 2 µM (≈ 1.19 µg/mL)
IC50 [3]: 2 nM
fraction unbound [6]: 0.01
remaining at 1 h, 1 µM [7]: 70%
SMILES: C[C@H](CO)N1C[C@H](C)[C@@H](CN(C)Cc2ccc(Oc3ccccc3)cc2)Oc2c(NC(=O)c3ccncc3)cccc2C1=O

IC50 [1]: 288 nM
IC50 [3]: 1 nM
SMILES: CC(C)N1C[C@H](C)[C@@H](CN(C)Cc2ccc(Oc3ccccc3)cc2)Oc2c(NC(=O)c3ccncc3)cccc2C1=O

IC50 [3]: 15 nM
SMILES: C[C@H]1CN([C@@H](C)CO)C(=O)c2cccc(NC(=O)c3ccncc3)c2O[C@@H]1CN(C)Cc1cccc(Cl)c1

IC50 [1]: 24 nM
solubility [2]: 1 µM (≈ 0.595 µg/mL)
IC50 [3]: 1 nM
fraction unbound [6]: 0.01
remaining at 1 h, 1 µM [7]: 2%
SMILES: C[C@@H]1CN([C@@H](C)CO)C(=O)c2cccc(NC(=O)c3ccncc3)c2O[C@H]1CN(C)Cc1ccc(Oc2ccccc2)cc1
Activity [4]: Active
Activity [5]: Active

IC50 [3]: 27 nM
SMILES: C[C@H]1CN([C@@H](C)CO)C(=O)c2cccc(NC(=O)c3ccncc3)c2O[C@@H]1CN(C)Cc1ccc(Cl)cc1Cl

IC50 [3]: 1000 nM
SMILES: CC(C)N1C[C@H](C)[C@@H](CN(C)Cc2ccc(Oc3ccccc3)cc2)Oc2c(NC(=O)C3CCNCC3)cccc2C1=O

IC50 [3]: 344 nM
SMILES: CC(C)N1C[C@H](C)[C@@H](CN(C)Cc2ccc(Oc3ccccc3)cc2)Oc2c(NC(=O)c3ccccn3)cccc2C1=O

IC50 [3]: 165 nM
SMILES: C[C@H]1CN([C@@H](C)CO)C(=O)c2cccc(NC(=O)c3ccncc3)c2O[C@@H]1CN(C)Cc1ccccc1Cl

solubility [2]: 100 µM (≈ 50.4 µg/mL)
IC50 [3]: > 32000 nM
SMILES: C[C@H]1CN([C@@H](C)CO)C(=O)c2cccc(NC(=O)c3ccncc3)c2O[C@@H]1CN(C)Cc1ccncc1

fraction unbound [14]: 0.05
IC50 [1]: 1200 nM
solubility [2]: 86 µM (≈ 51.1 µg/mL)
IC50 [3]: 260 nM
fraction unbound [6]: 0.05
remaining at 1 h, 1 µM [7]: < 1%
SMILES: C[C@@H]1CN([C@H](C)CO)C(=O)c2cccc(NC(=O)c3ccncc3)c2O[C@@H]1CN(C)Cc1ccc(Oc2ccccc2)cc1
